According to ChEMBL document CHEMBL2346534, “Design, synthesis and in vitro anti-proliferative activity of 4,6-quinazolinediamines as potent EGFR-TK inhibitors” (Eur J Med Chem, 2013):

Tests used:
SW-620 = assay: Cytotoxicity against human SW620 cells assessed as cell growth at 10^-5 M after 48 hrs by SRB assay; assay type: functional; settings: SW-620, 48 h, read-out: Activity
Summary of the method: (§1)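 NCI primary single-dose screen at 10^-5 M. Cells grown in RPMI 1640 with 5% FBS and 2 mM L-glutamine, given 24 h before drug addition, then 48 h exposure at 37 °C, 5% CO2. Cells TCA-fixed, stained with SRB, read at 515 nm. Reported as percent growth of treated cells relative to untreated controls.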

DU-145 = assay: Cytotoxicity against human DU145 cells assessed as cell growth at 10^-5 M after 48 hrs by SRB assay; assay type: functional; settings: DU-145, 48 h, read-out: Activity
Summary of the method: (§2)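 NCI 60 single-dose screen at 10^-5 M. Cells in RPMI 1640 with 5% FBS and 2 mM L-glutamine, preincubated 24 h at 37 °C/5% CO2. Drug from DMSO stock, then 48 h exposure. TCA fixation, SRB staining, absorbance at 515 nm. Result given as percent growth of treated cells relative to untreated control.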

BT-549 = assay: Cytotoxicity against human BT549 cells assessed as cell growth at 10^-5 M after 48 hrs by SRB assay; assay type: functional; settings: BT-549, 48 h, read-out: Activity; summary of the method: as §2
Malme-3M = assay: Cytotoxicity against human MALME-3M cells assessed as cell growth at 10^-5 M after 48 hrs by SRB assay; assay type: functional; settings: read-out: Activity; summary of the method: as §2
NCI-H23 = assay: Cytotoxicity against human NCI-H23 cells assessed as cell growth at 10^-5 M after 48 hrs by SRB assay; assay type: functional; settings: NCI-H23, 48 h, read-out: Activity
Summary of the method: (§3)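 NCI 60-panel single-dose primary screen at 10^-5 M. Cells are grown in RPMI 1640 with 5% FBS and 2 mM L-glutamine and preincubated 24 h at 37 °C. Drug exposure is 48 h. Cells are TCA-fixed, stained with SRB and absorbance is read at 515 nm. Results are reported as percent growth of treated cells versus untreated controls, corrected using time-zero plates.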

U-251 = assay: Cytotoxicity against human U251 cells assessed as cell growth at 10^-5 M after 48 hrs by SRB assay; assay type: functional; settings: U-251, 48 h, read-out: Activity; summary of the method: as §1
HCT-15 = assay: Cytotoxicity against human HCT15 cells assessed as cell growth at 10^-5 M after 48 hrs by SRB assay; assay type: functional; settings: HCT-15, 48 h, read-out: Activity; summary of the method: as §2
[1] = Cytotoxicity against human NCI-ADR-RES cells assessed as cell growth at 10^-5 M after 48 hrs by SRB assay; assay type: functional; settings: read-out: Activity; summary of the method: as §3
Hs-578T = assay: Cytotoxicity against human Hs578T cells assessed as cell growth at 10^-5 M after 48 hrs by SRB assay; assay type: functional; settings: read-out: Activity; summary of the method: as §2
NCI-H322M = assay: Cytotoxicity against human NCI-H322M cells assessed as cell growth at 10^-5 M after 48 hrs by SRB assay; assay type: functional; settings: read-out: Activity; summary of the method: as §3
SNB-75 = assay: Cytotoxicity against human SNB75 cells assessed as cell growth at 10^-5 M after 48 hrs by SRB assay; assay type: functional; settings: SNB-75, 48 h, read-out: Activity; summary of the method: as §3
MDA-MB-435 = assay: Cytotoxicity against human MDA-MB-435 cells assessed as cell growth at 10^-5 M after 48 hrs by SRB assay; assay type: functional; settings: MDA-MB-435, 48 h, read-out: Activity; summary of the method: as §2
786-0 = assay: Cytotoxicity against human 786-0 cells assessed as cell growth at 10^-5 M after 48 hrs by SRB assay; assay type: functional; settings: 786-0, 48 h, read-out: Activity; summary of the method: as §2
T47D = assay: Cytotoxicity against human T47D cells assessed as cell growth at 10^-5 M after 48 hrs by SRB assay; assay type: functional; settings: read-out: Activity; summary of the method: as §1
ACHN = assay: Cytotoxicity against human ACHN cells assessed as cell growth at 10^-5 M after 48 hrs by SRB assay; assay type: functional; settings: read-out: Activity; summary of the method: as §2
SF-539 = assay: Cytotoxicity against human SF539 cells assessed as cell growth at 10^-5 M after 48 hrs by SRB assay; assay type: functional; settings: SF-539, 48 h, read-out: Activity; summary of the method: as §3
MDA-MB-231 = assay: Cytotoxicity against human MDA-MB-231 cells assessed as cell growth at 10^-5 M after 48 hrs by SRB assay; assay type: functional; settings: MDA-MB-231, 48 h, read-out: Activity; summary of the method: as §2
COLO 205 = assay: Cytotoxicity against human COLO205 cells assessed as cell growth at 10^-5 M after 48 hrs by SRB assay; assay type: functional; settings: COLO 205, 48 h, read-out: Activity; summary of the method: as §2
PC-3 = assay: Cytotoxicity against human PC3 cells assessed as cell growth at 10^-5 M after 48 hrs by SRB assay; assay type: functional; settings: PC-3, 48 h, read-out: Activity; summary of the method: as §3
NCI-H460 = assay: Cytotoxicity against human NCI-H460 cells assessed as cell growth at 10^-5 M after 48 hrs by SRB assay; assay type: functional; settings: NCI-H460, 48 h, read-out: Activity; summary of the method: as §3
KM12 = assay: Cytotoxicity against human KM12 cells assessed as cell growth at 10^-5 M after 48 hrs by SRB assay; assay type: functional; settings: KM12, 48 h, read-out: Activity; summary of the method: as §2
[2] = target: Epidermal growth factor receptor (Homo sapiens, UniProt P00533); settings: at 10 µM;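 further: EGFR tyrosine kinase activity on a poly(Glu,Tyr) substrate, read out by Kinase-Glo Plus luminescence after a 40 min reaction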
Chain of Epidermal growth factor receptor (P00533 whole entry): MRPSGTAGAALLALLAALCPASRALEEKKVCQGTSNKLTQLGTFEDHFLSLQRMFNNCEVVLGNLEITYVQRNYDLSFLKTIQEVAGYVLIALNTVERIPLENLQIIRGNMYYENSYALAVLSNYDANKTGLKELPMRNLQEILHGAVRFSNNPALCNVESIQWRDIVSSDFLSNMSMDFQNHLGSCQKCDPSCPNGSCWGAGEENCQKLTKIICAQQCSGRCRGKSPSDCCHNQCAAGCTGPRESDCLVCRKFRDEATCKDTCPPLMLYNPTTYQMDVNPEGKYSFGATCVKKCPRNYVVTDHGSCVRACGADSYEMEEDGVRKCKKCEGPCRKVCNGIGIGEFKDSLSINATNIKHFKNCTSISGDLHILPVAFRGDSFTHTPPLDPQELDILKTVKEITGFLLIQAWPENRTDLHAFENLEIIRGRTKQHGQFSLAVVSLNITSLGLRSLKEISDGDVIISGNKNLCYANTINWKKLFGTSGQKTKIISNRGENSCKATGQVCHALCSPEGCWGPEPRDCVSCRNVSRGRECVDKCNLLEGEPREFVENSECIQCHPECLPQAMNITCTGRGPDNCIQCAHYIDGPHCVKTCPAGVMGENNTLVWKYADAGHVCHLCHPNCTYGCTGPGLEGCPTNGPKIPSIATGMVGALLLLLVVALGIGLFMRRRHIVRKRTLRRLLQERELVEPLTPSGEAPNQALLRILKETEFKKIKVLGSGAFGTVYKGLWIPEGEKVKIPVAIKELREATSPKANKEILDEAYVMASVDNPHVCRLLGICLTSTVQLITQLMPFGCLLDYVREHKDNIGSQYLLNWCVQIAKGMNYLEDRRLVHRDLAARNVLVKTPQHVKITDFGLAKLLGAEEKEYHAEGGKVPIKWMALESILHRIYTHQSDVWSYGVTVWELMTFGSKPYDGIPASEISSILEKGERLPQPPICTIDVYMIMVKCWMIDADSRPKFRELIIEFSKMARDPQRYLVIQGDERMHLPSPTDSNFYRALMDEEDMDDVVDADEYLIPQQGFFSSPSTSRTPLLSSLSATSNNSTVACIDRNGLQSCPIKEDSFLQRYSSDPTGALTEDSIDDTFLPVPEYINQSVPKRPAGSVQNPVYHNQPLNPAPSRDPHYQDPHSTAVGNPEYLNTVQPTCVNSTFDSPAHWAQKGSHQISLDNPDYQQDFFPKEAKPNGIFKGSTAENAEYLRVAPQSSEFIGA

A498 = assay: Cytotoxicity against human A498 cells assessed as cell growth at 10^-5 M after 48 hrs by SRB assay; assay type: functional; settings: A498, 48 h, read-out: Activity; summary of the method: as §2
HOP-62 = assay: Cytotoxicity against human HOP62 cells assessed as cell growth at 10^-5 M after 48 hrs by SRB assay; assay type: functional; settings: HOP-62, 48 h, read-out: Activity; summary of the method: as §2
OVCAR-8 = assay: Cytotoxicity against human OVCAR8 cells assessed as cell growth at 10^-5 M after 48 hrs by SRB assay; assay type: functional; settings: OVCAR-8, 48 h, read-out: Activity; summary of the method: as §3
UACC-62 = assay: Cytotoxicity against human UACC62 cells assessed as cell growth at 10^-5 M after 48 hrs by SRB assay; assay type: functional; settings: UACC-62, 48 h, read-out: Activity; summary of the method: as §1
NCI-H522 = assay: Cytotoxicity against human NCI-H522 cells assessed as cell growth at 10^-5 M after 48 hrs by SRB assay; assay type: functional; settings: NCI-H522, 48 h, read-out: Activity; summary of the method: as §3
UACC-257 = assay: Cytotoxicity against human UACC257 cells assessed as cell growth at 10^-5 M after 48 hrs by SRB assay; assay type: functional; settings: UACC-257, 48 h, read-out: Activity; summary of the method: as §1
K562 = assay: Cytotoxicity against human K562 cells assessed as cell growth at 10^-5 M after 48 hrs by SRB assay; assay type: functional; settings: K562, 48 h, read-out: Activity; summary of the method: as §2
HT-29 = assay: Cytotoxicity against human HT-29 cells assessed as cell growth at 10^-5 M after 48 hrs by SRB assay; assay type: functional; settings: HT-29, 48 h, read-out: Activity; summary of the method: as §2
TK-10 = assay: Cytotoxicity against human TK10 cells assessed as cell growth at 10^-5 M after 48 hrs by SRB assay; assay type: functional; settings: TK-10, 48 h, read-out: Activity; summary of the method: as §1
[3] = Cytotoxicity against human EKVX cells assessed as cell growth at 10^-5 M after 48 hrs by SRB assay; assay type: functional; settings: read-out: Activity; summary of the method: as §2
SN12C = assay: Cytotoxicity against human SN12C cells assessed as cell growth at 10^-5 M after 48 hrs by SRB assay; assay type: functional; settings: read-out: Activity; summary of the method: as §3

CCOC(=O)/C(C#N)=C\Nc1ccc2ncnc(Nc3ccc(Cl)cc3)c2c1
growth at 10 µM (SW-620): 97.3% | growth at 10 µM (DU-145): 49.2% | growth at 10 µM (BT-549): 76.1% | growth at 10 µM (Malme-3M): 142% | growth at 10 µM (NCI-H23): 92.5% | growth at 10 µM (U-251): 84.7% | growth at 10 µM (HCT-15): 84.9% | growth at 10 µM [1]: 72% | growth at 10 µM (Hs-578T): 89.3% | growth at 10 µM (NCI-H322M): 22.6% | growth at 10 µM (SNB-75): 86.3% | growth at 10 µM (MDA-MB-435): 70.5% | growth at 10 µM (786-0): 83.1% | growth at 10 µM (T47D): 72.7% | growth at 10 µM (ACHN): 51.2% | growth at 10 µM (SF-539): 103% | growth at 10 µM (MDA-MB-231): 93.1% | growth at 10 µM (COLO 205): 102% | growth at 10 µM (PC-3): 60.6% | growth at 10 µM (NCI-H460): 70% | growth at 10 µM (KM12): 74% | inhibition [2]: 100% | growth at 10 µM (A498): 53.1% | growth at 10 µM (HOP-62): 107% | growth at 10 µM (OVCAR-8): 83.3% | growth at 10 µM (UACC-62): 103% | growth at 10 µM (NCI-H522): 79.8% | growth at 10 µM (UACC-257): 108% | growth at 10 µM (K562): 61.4% | growth at 10 µM (HT-29): 86.3% | growth at 10 µM (TK-10): 51.3% | growth at 10 µM [3]: 20.6% | growth at 10 µM (SN12C): 87%

CCOC(=O)/C(C#N)=C\Nc1ccc2ncnc(Nc3ccccc3Cl)c2c1
growth at 10 µM (SW-620): 116% | growth at 10 µM (DU-145): 62.1% | growth at 10 µM (BT-549): 112% | growth at 10 µM (Malme-3M): 156% | growth at 10 µM (NCI-H23): 103% | growth at 10 µM (U-251): 96.3% | growth at 10 µM (HCT-15): 99% | growth at 10 µM [1]: 99.6% | growth at 10 µM (Hs-578T): 91% | growth at 10 µM (NCI-H322M): 47% | growth at 10 µM (SNB-75): 87.2% | growth at 10 µM (MDA-MB-435): 100% | growth at 10 µM (786-0): 91.3% | growth at 10 µM (T47D): 77.6% | growth at 10 µM (ACHN): 68.7% | growth at 10 µM (SF-539): 111% | growth at 10 µM (MDA-MB-231): 86.9% | growth at 10 µM (COLO 205): 110% | growth at 10 µM (PC-3): 98.8% | growth at 10 µM (NCI-H460): 98.7% | growth at 10 µM (KM12): 88.5% | inhibition [2]: 94% | growth at 10 µM (A498): 63.7% | growth at 10 µM (HOP-62): 99.1% | growth at 10 µM (OVCAR-8): 105% | growth at 10 µM (UACC-62): 107% | growth at 10 µM (NCI-H522): 107% | growth at 10 µM (UACC-257): 120% | growth at 10 µM (K562): 88.6% | growth at 10 µM (HT-29): 100% | growth at 10 µM (TK-10): 53% | growth at 10 µM [3]: 39% | growth at 10 µM (SN12C): 98.8%
